Source: PubChem
In the library only some 1.8% were active in any assay of this set; here they are far more common.
STAT1 blocker: reduces IFN-gamma driven STAT1 reporter signal; NIH 3T3 STAT1-luciferase reporter, luminescence; inhibition, % at 5.5 µM; 0.35% of 200,000 active; AID 920;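 active = inhibition above a set limit, the mean inhibition across all tested compounds plus 3 SD, cut at about 34% in these data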;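 also: 0% = IFN-gamma with DMSO and 100% = IFN-gamma with 300 µM nifuroxazide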
STAT3 inh: reduces IL-6 driven STAT3 reporter signal. U3A cells, IL-6 STAT3-luciferase reporter, luminescence; host cell line lacks STAT1. inhibition, % at 5.5 µM. 0.89% of 190,000 active. AID 862;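 active = inhibition above the mean inhibition across all screened compounds plus 3 SD, cut at about 44% in these data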;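 also: 0% = DMSO only wells and 100% = 100 µM nifuroxazide control wells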
TRAIL sens C8: sensitizes caspase-8 expressing cells to TRAIL; NB7+C8 cells + TRAIL, ATPlite viability luminescence; inhibition (viability loss, TRAIL sensitization), % at 10 µM; 1% of 360,000 active; AID 624354;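 active = compounds causing at least 50% loss of cell viability in the single-dose screen, relative to plate controls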
STAT3 activator: activators of IL-6 induced STAT3 signaling. U3A cells, IL-6 STAT3-luciferase reporter, luminescence; 100% = signal with IL-6 EC80 alone. activation (% of control), % at 5.6 µM. 0.91% of 190,000 active. AID 871;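 active = activation above the screen-wide mean of compound activation plus 3 SD, cut at about 130% in these data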;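 also: 0% = background luminescence of wells with medium and substrate only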
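Material: STAT3-luciferase reporter U3A cells; Probe or stimulus: IL-6 (33 ng/mL); Incubation: compound pre-incubation 1 h before IL-6, then 6 h stimulation at 37 °C; Technique: luminescence from STAT3-driven luciferase reporter; Evaluation: % activation versus median of IL-6-stimulated wells; Controls: IL-6-only high control.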
PPC-1+TRAIL kill: compounds killing PPC-1 cancer cells with TRAIL present (potentiator screen, no TRAIL-free arm); PPC-1 cells + TRAIL, ATPLite viability luminescence; 0.41% of 220,000 active; AID 1443; cell killing (% activity), % at 4 µM or 5 µM;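 active = cell killing above 50% in the first pass at 4 µM, then a duplicate retest at 5 µM averaging 50% or more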;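 also: plate controls were cells with TRAIL plus DMSO for no effect and medium-only wells lacking cells for full effect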
* marks the source's active call; other numbers are inactive results; x = not tested or not shown.

SMILES	STAT1 blocker	STAT3 inh	TRAIL sens C8	STAT3 activator	PPC-1+TRAIL kill
O=C(Nc1cccc(O)c1)c1cc(-c2ccccc2Cl)on1	x	x	70.2*	x	x
OC(c1ccc(Cl)c(F)c1)c1ncc(-c2ccc(F)cc2)[nH]1 (stereo not given)	x	x	-12.5	x	x
Cc1ccc(Cl)cc1N1CCN(C(=O)Cc2c(C(=O)O)[nH]c3ccc(Cl)cc23)CC1	-17.6	-3.0	-0.6	103.6	11.9
O=[N+]([O-])c1cc([N+](=O)[O-])c2cc3ccccc3nc2c1	x	x	31.4	x	x
COc1cc(/C=N/NC(=O)c2cc(-c3c(C)nn(-c4ccccc4)c3C)n[nH]2)ccc1O	-123.2	-149.5	0.9	236.3*	-1.4
CC(C)c1ccc(C(=O)Nc2cccnc2)cc1	x	x	49.1*	x	x
Cc1cccc(NC(=O)c2onc3c2CCCC3)c1C	-45.3	-9.5	21.5	111.8	-4.2
CCN(CC)CCn1c2c(c(SCC(=O)Nc3nc4ccc(C)cc4s3)nc1=O)CCC2	x	x	66.2*	x	x
CCOc1ccc(S(=O)(=O)N2CCN(C(=O)CCC(=O)N3CCOCC3)CC2)cc1	x	x	2.8	x	x
CCCc1cc(C(=O)NC2CCCN(Cc3ccccc3F)C2)no1 (stereo not given)	x	x	18.5	x	x
O=C(C[C@H]1C[C@H](C(=O)N2CCCCC2)[C@@]2(CCc3ccccc3)c3[nH]c4ccc(Cl)cc4c3CCN2C1=O)NCCC1=CCCCC1	x	x	54.6*	x	x
O=C(COc1ccccc1)Nc1cccc(-c2ccc(N3CCOCC3)nn2)c1	x	x	70.1*	x	x
Cc1nc2ccc(OC(=O)c3ccccc3)cc2s1	x	x	-3.7	x	x
Cc1cc(C)c2c(c1)/C(=C/C(=O)c1ccc(Br)s1)C(=O)N2	-1.4	8.5	84.2*	92.9	19.7
COc1ccc(CN(C)C(=O)c2cccc(S(=O)(=O)N3CCc4ccccc43)c2)c(OC)c1	x	x	-3.7	x	x
CCN1CCN(C(=O)c2ccc(-c3nc4ccccc4s3)s2)CC1	-31.7	18.8	24.4	88.3	9.7
CCOC(=O)C(O)(CC(=O)c1ccc(Cl)cc1)C(=O)OCC	-4.0	4.6	-16.0	100.9	-5.5
Cc1csc(NC(=S)NC(=O)c2ccccc2)n1	x	x	71.8*	x	x
C#Cc1ccc(NC(=O)C2(C)CCN2C(=O)C2(c3ccccc3)CC2)cc1 (stereo not given)	x	x	44.9	x	x
Cc1ccc2sc(N(CCCN(C)C)C(=O)c3ccc(S(=O)(=O)N4CCc5ccccc5C4)cc3)nc2c1C	x	x	75.9*	x	x
COC(=O)c1sccc1NC(=O)c1cccs1	x	x	-6.1	x	31.9
COc1cc(OC)c(NC(=O)C(=O)CC(=O)c2ccc(C)cc2C)cc1Cl	3.2	18.2	-1.2	90.8	9.0
CC(C)(C)c1ccc(C2CC2C(=O)N/N=C\c2ccc[nH]2)cc1 (stereo not given)	45.8*	71.0*	64.9*	41.5	9.0
O=C(NC(c1ccc(Cl)cc1)c1ccccn1)C1CCN(CCOc2ccc(Cl)cc2Cl)CC1 (stereo not given)	x	x	4.6	x	x
CCCC(=O)N1CCCC1(C)C(=O)NCc1ccc(SC)cc1 (stereo not given)	x	x	-13.7	x	x
SMILES	STAT1 blocker	STAT3 inh	TRAIL sens C8	STAT3 activator	PPC-1+TRAIL kill
CC(=O)Oc1ccc(/C=N\NC(=O)c2cc3c(ccc4ccccc43)o2)cc1	x	x	63.8*	x	x
CCOC(=O)C1=CCN(S(=O)(=O)c2ccccc2Cl)C1c1cccc(F)c1 (stereo not given)	x	x	70.9*	x	x
CCOc1ccc(N=Cc2c(C)[nH]n(-c3nc4ccccc4[nH]3)c2=O)cc1	18.9	21.1	86.8*	78.7	73.9*
Cn1c(/C=C/c2ccc(Cl)cc2Cl)c([N+](=O)[O-])c(=O)n(C)c1=O	x	x	0.5	x	x
CN(C)CCCNC(=O)C[C@H]1C[C@H](C(=O)N2CCCCC2)[C@@]2(CCc3ccccc3)c3[nH]c4ccc(Cl)cc4c3CCN2C1=O	x	x	66.2*	x	x
CCN(CC)c1ccc(N=Cc2ccccc2[N+](=O)[O-])cc1	3.5	-0.4	-2.8	104.5	57.4*
NNc1nc2c(-c3ccc(F)cc3)nnn2c2ccccc12	-48.5	-23.3	17.9	119.5	17.2
CC1CCCCN1S(=O)(=O)c1ccc(C(=O)N(CCCN(C)C)c2nc3ccc(Br)cc3s2)cc1 (stereo not given)	x	x	55.2*	x	x
O=[N+]([O-])c1ccc(Nc2ccccc2)c2nonc12	x	x	-6.0	x	x
CN(C)S(=O)(=O)c1ccc(C(=O)Nc2nnc(SCC(=O)NCC3CCCO3)s2)cc1 (stereo not given)	x	x	55.3*	x	x
CCOc1cc(/C=C/c2cc(C(=O)O)c3ccccc3n2)ccc1O	-3.1	11.9	37.5	91.6	21.8
CC(=O)c1cccc(NC(=O)C(C)OC(=O)C2CCC2)c1 (stereo not given)	x	x	-20.4	x	x
CCCc1cc(=O)[nH]c(SCC(=O)Nc2cccc(S(=O)(=O)N3CCOCC3)c2)n1	x	x	-35.6	x	x
CCOc1ccc(NC(=O)c2cnccn2)cc1	-22.6	33.3	47.4	73.3	47.3
Cc1ccc(Nc2nc(NCc3ccco3)c3ccccc3n2)cc1	5.7	23.3	70.8*	84.7	19.9
COc1ccc(C2C(C(=O)N3CCN(c4ccccc4F)CC3)c3ccccc3C(=O)N2C)cc1 (stereo not given)	-1.4	7.6	66.9*	96.3	4.8
Cc1cc(N/N=C/c2ccc(O)cc2O)nc(-c2ccccc2O)n1	-23.5	6.1	77.4*	93.0	34.0
CC(=O)Nc1ccc(-c2ccnc3c2CC(C(=O)Nc2cccc(Oc4ccccc4)c2)O3)cc1 (stereo not given)	x	x	6.8	x	x
N/C(=N/OC(=O)c1ccc(Cl)cc1)c1ncc([N+](=O)[O-])s1	x	x	27.8	x	-7.8
COc1ccc(CNC[C@@H](CCCCN(C)Cc2ccc(OC)cc2)N2C[C@H](c3ccccc3)N(CCc3ccc(Cl)c(Cl)c3)C(=O)C2=O)cc1	6.7	x	89.0*	x	7.2
O=C1Nc2ccccc2C(=O)N(C2CCCC2)C1C(=O)NC1CC1 (stereo not given)	x	x	-5.0	x	x
O=C(CN1CCN(c2ccc(F)cc2)CC1)NCc1ccc(Cl)cc1	x	x	-9.6	x	x
Cc1cc(=O)[nH]c2nnc(-c3ccc(Br)cc3)n12	x	x	73.1*	x	x
CCc1ccc2nc(N(CCCN(C)C)C(=O)c3ccc(S(=O)(=O)N4CCCc5ccccc54)cc3)sc2c1	x	x	67.5*	x	x
Cc1ccc(Cl)cc1N1CCN(C(=O)c2cc3c(=O)[nH]c4ccccc4c3n2C)CC1	1.5	-1.6	47.8	104.8	50.5*
FC(F)(F)c1nnc(-c2ccccc2)nc1Sc1ccc(Cl)cc1	10.0	-3.4	48.2*	107.4	21.9
O=C(OCc1ccccc1)N1CCC2CC1c1ccc(-c3cccc(F)c3)cc12 (stereo not given)	x	x	-2.7	x	x
